The record followed here is ChEMBL document CHEMBL1649441, “Potency and bactericidal activity of iclaprim against recent clinical gram-positive isolates” (2009).

For test [1], the system named is Staphylococcus aureus. Kind of test: Antibacterial activity against Methicillin-sensitive Staphylococcus aureus assessed as inhibition of bacterial growth at 0.015 ug/ml by CLSI broth microdilution method. In kind it is functional. A general note: Dilution methods test growth across graded concentrations, often in twofold steps.
Another test deals with Enterococcus faecium. Kind of test: Antibacterial activity against Enterococcus faecium assessed as inhibition of bacterial growth at 0.015 ug/ml by CLSI broth microdilution method. Format: functional. A digest of the protocol: (§1)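 Clinical isolates from skin/soft tissue, bloodstream and respiratory specimens were tested by broth microdilution per CLSI M7-A7 and M100-S18, with quality controls. Values are the number of isolates inhibited at each concentration, or MIC / percent susceptible. Highest concentration tested was 8 µg/ml for iclaprim and trimethoprim-sulfamethoxazole, and 64 µg/ml for trimethoprim.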

The subject of test [2] is Streptococcus sp. 'group A'. Kind of test: Antibacterial activity against Beta-hemolytic Streptococcus group A assessed as inhibition of bacterial growth at <= 0.008 ug/ml by CLSI broth microdilution method. In kind it is functional. A digest of the protocol: as §1
Test [3] concerns Enterococcus faecalis. Nature of the test: microbe, parasite or virus in culture. To be noted: read-out: INH.
Test [4] relates to Enterococcus faecalis. Kind of test: microbe, parasite or virus in culture. To be noted: read-out: INH. This is another data set of the same source.
Test [5] relates to Staphylococcus aureus. Nature of the test: microbe, parasite or virus in culture. To be noted: read-out: INH.
In test [6] the test system is Staphylococcus aureus. Kind of test: Antibacterial activity against Methicillin-sensitive Staphylococcus aureus assessed as resistant isolates by CLSI broth microdilution method. Format: functional.
Test [7] concerns Enterococcus faecalis. Nature of the test: microbe, parasite or virus in culture. To be noted: read-out: INH. The source holds these as a separate data set.

For the compound `COc1cc(Cc2cnc(N)nc2N)c2c(c1OC)OC(C1CC1)C=C2` (stereo not drawn), the inhibition at 0.015 µg/mL in the test with Staphylococcus aureus [1] is 0.3%; with Enterococcus faecium it was 36.3%. Further, in test [2], the “inhibition (INH)” value is recorded as 30.5%.
On to `COc1cc(Cc2cnc(N)nc2N)cc(OC)c1OC` [TRIMETHOPRIM], for which the inhibition at 32 µg/mL amounted to 71% with Enterococcus faecalis [3] and 98.7% in the test on Staphylococcus aureus [5]. The inhibition at 64 µg/mL with Enterococcus faecalis [4] amounted to 72.9%. Besides, in the test with Staphylococcus aureus [6], the Activity was 1.3%. The inhibition at 16 µg/mL in the test with Enterococcus faecalis [7] was determined as 70.6%.
